NR2E3 ag-1: activates human photoreceptor nuclear receptor NR2E3. Q9Y5X4. GST-NR2E3/biotin-RetCOR TR-FRET, 1536-well. inhibition of corepressor binding, % at 4.78 µM. 320,000 tested, 0.12% active;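 active = percent inhibition above the cutoff of mean plus 3 SD of all tested compounds, set per screening campaign, cut at about 20% in these data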;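 also: 0% = DMSO wells and 100% = biotin wells as full block of FRET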
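Test system: GST-NR2E3 and biotin-RetCOR proteins | Quantity: 1.35 nM GST-tagged NR2E3 final | Medium: Tris pH 7.5 | Also added: 7 nM biotin-RetCOR | Dosing: Compound at 4.8 µM, single dose | Timing: 5 h at 4 °C | Detection: Time-resolved FRET | Read-out basis: Percent inhibition | Benchmarks: Biotin wells as high control, 0.6% DMSO wells as low control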
JMJD2C inh: human JMJD2C demethylase inhibition | inhibition, % at 2.35 µM | 330,000 tested, 0.069% active | AID 2099 | GST-JMJD2C(1-420) H3K9me3 demethylation, DELFIA europium | Q9H3R0;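 active = more than half of a compound's replicate wells show inhibition beyond 50%, single wells judged on their own value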;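 also: signal counts dimethyl H3K9 product captured on neutravidin plate; 0% = median of DMSO wells and 100% = 0.3 times that DMSO median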
Target sequence (Q9H3R0 1-420 limits assumed): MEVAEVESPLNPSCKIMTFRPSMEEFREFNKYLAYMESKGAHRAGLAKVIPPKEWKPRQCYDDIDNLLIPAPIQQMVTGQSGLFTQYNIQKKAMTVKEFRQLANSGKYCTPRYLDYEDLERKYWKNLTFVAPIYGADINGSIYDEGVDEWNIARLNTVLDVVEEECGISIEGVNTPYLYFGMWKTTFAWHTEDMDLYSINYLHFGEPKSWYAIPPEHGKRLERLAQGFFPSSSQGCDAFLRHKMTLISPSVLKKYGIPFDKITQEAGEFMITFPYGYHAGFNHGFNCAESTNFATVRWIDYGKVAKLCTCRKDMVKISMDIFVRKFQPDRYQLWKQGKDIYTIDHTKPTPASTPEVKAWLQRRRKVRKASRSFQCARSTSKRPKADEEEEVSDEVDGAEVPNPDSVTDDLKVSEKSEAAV
EP2 antag: blocks the human prostaglandin E2 receptor EP2; C6 glioma cells expressing human EP2, cAMP TR-FRET; cells stimulated with saturating PGE2; P43116; 260,000 tested, 0.52% active; inhibition, % at 25 µM;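 active = percent inhibition above 40 after rounding to a whole number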;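 also: rat C6 glioma host cells with rolipram phosphodiesterase inhibitor present; the protocol text gives 20 µM as final concentration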
EP2 mod: EP2 receptor (human) modulation; EP2-expressing cells, cAMP HTRF FRET, PGE2 co-stimulation; 260,000 tested, 0.83% active; induction, % at 25 µM; P43116; AID 940;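 active = compounds whose cAMP rise, as percent of the full-agonist control response, exceeds 60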;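 also: rat C6 glioma line stably carrying human EP2 under a CMV promoter; the protocol text gives 20 µM as final concentration; 100% = response of wells given 1 µM PGE2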
NR2E3 ag-2: activates human NR2E3 receptor; inhibition of corepressor binding, % at 3.98 µM; CHO-S Gal4-NCOR/VP16-NR2E3 two-hybrid, luciferase; 360,000 tested, 0.35% active;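 active = inhibition above the mean of all tested compounds plus 3 SD, cut at about 70% in these data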;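 also: 0% = DMSO with NR2E3 transfected cells and 100% = cells lacking NR2E3 construct; higher means lower luciferase signal from less NR2E3 corepressor binding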
Furin inh: human furin inhibition | P09958 | purified furin, fluorogenic substrate cleavage | inhibition, % at 20 µM or 30 µM | 220,000 tested, 0.061% active; in the data active = inhibition above about 25%
EP2 cAMP induct: EP2 receptor cAMP induction, counter-screens negative | 1,300 tested, 47% active | C6 glioma EP2 cells, cAMP HTRF induction; plus low (about EC15) PGE2 agonist | calls only at 20 µM (by protocol) | shares compounds with EP2 mod;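 active = cAMP induction above 50% in the main assay while under 30% in all four parallel counter assays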;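 also: rat C6 glioma cells stably expressing human EP2 receptor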
Numbers without * were called inactive; i = inactive; ? = inconclusive; . = not tested or not shown; + = active, no number; ! = not active in a repeat. This is a sample that favours compounds with a hit; in the whole collection about 1.3% have one here.

SMILES	NR2E3 ag-1	JMJD2C inh	EP2 antag	EP2 mod	NR2E3 ag-2	Furin inh	EP2 cAMP induct
CCOC(=O)N1CCC(=C2c3ccc(Cl)cc3CCc3cccnc32)CC1	2	8	10	53	-31	-11	i
Cc1ccc(S(=O)(=O)N(CC(=O)N=Nc2c(O)[nH]c3ccccc23)c2ccc(C)c(C)c2)cc1	-3	-3	10	67*	-9	-17	+
CC1CCN(C(=O)c2cccc(I)c2)CC1	.	.	10	-2	.	.	.
C#CCOCCOCCOCCNc1nc(N2CCN(C(=O)[C@H](CCCCN)n3cc(C(N)CO)nn3)CC2)nc(N2CCN(C(=O)[C@H](CCC(=O)O)n3cc(C(N)[C@H](C)CC)nn3)CC2)n1 (stereo partly specified)	1	5	.	9	.	-30	.
COC(=O)c1cc2ccsc2n1Cc1cccc(F)c1	1	9	8	67*	-21	-6	+
COc1cc2c(cc1OC)CN(c1ccc(-c3ccccc3OC)nn1)CC2	3	-4	4	65*!	-23	-2	i
CCOP(=O)(OCC)c1nc(-c2ccccc2Cl)oc1N1CCOCC1	-4	-3	8	6	-36	-15	.
CCOC(=O)c1c(-c2ccc(-c3ccccc3)cc2)csc1NC(=O)CCN1CCOCC1	3	1	12	73*	-12	-11	+
O=C(c1ccco1)N(Cc1ccc([N+](=O)[O-])cc1)c1ccc(Cl)cc1	-1	2	3	16	-10	-16	.
CCOc1ccc(NC(=O)NCCCn2c(C)nc3cc(C)c(C)cc32)cc1	1	?	4	-24	31	-17	.
COc1cc(CN2CCC(C(=O)N3CCN(c4ccccc4F)CC3)CC2)cc(OC)c1OC	0	-10	10	79*	15	-13	i
O=C(CN1CCCCCC1)Nc1ccccc1Oc1ccccc1	0	-19	9	70*	31	-28	+
CC(=O)N1CCN(C(=O)CN2C(=O)NC(C)(c3ccc4ccccc4c3)C2=O)CC1 (stereo unspecified)	3	-14	.	.	-21	.	.
Cc1ccc(C(C)C)c(OCCNC(=O)c2cncc(Br)c2)c1	2	10	17	-10	16	-13	.
O=S(=O)(NCc1ccco1)c1ccc2c(c1)OCCO2	.	.	22	-77	.	.	.
S=c1[nH]nc(-c2ccc3ccccc3n2)n1Cc1ccccc1	3	-14	7	74*	23	1	i
COc1cccc(NC(=O)Cn2c(C)c(C#N)c3ccccc32)c1	.	.	27	-135	.	.	.
CCOC(=O)c1c(NC(=O)COC(=O)Cn2cnc3ccccc32)sc2c1CCC(C)C2 (stereo unspecified)	2	-2	8	62*	-9	-1	i
COc1ccc(N2CCN(CC(=O)Nc3ncc(C)s3)CC2)cc1	3	-35	.	.	-12	.	.
OC1(c2ccc(Cl)cc2)CN(c2ccccc2)C2=[N+]1CCS2 (stereo unspecified)	2	32	4	68*	-2	-18	+
Cc1ccc(C(=O)CSc2nc(C(C)C)nc3ccccc23)cc1	1	0	6	34	-3	-21	.
Cc1cccc2cc3c(N)c(C(=O)Nc4ccc5c(c4)OCO5)sc3nc12	.	.	12	-51	.	.	.
COc1cc(NS(=O)(=O)c2ccc(NC(=O)CCc3ccccc3)cc2)nc(OC)n1	.	.	9	-100	.	.	.
COC(=O)c1c(NC(=O)Cc2cccs2)sc(C(=O)Nc2ccc(C)cc2C)c1C	.	.	8	1	.	.	.
Cn1nc(C(=O)NC2CCCN(Cc3ccccc3F)C2)c2ccccc2c1=O (stereo unspecified)	0	2	.	.	-12	.	.
SMILES	NR2E3 ag-1	JMJD2C inh	EP2 antag	EP2 mod	NR2E3 ag-2	Furin inh	EP2 cAMP induct
Cc1cccc(C(=O)NC2CCN(C(=S)NC3CCCCC3)CC2)c1	.	.	5	-28	.	.	.
Cc1ccc(S(=O)(=O)N2[C@@H](c3ccccc3)C(C(=O)O)=CC[C@H]2c2ccc(C(C)C)cc2)cc1	2	11	.	.	3	.	.
CCCc1[nH]nc2c1C(c1ccc3c(c1)c1ccccc1n3CC)C(C#N)=C(N)O2 (stereo unspecified)	.	.	1	34	.	.	.
O=C(c1cc2sccc2n1Cc1ccc(F)cc1)N1CCCc2ccccc21	-1	-5	12	73*	-30	-12	+
Nc1nc(-c2ccccn2)nc(N)c1Cc1ccccc1F	-3	15	3	0	14	-16	.
CCCCOc1cc(C)nc(NCc2ccccc2)n1	5	9	11	78*	-30	-8	+
CC(O)CNc1nc2ccccc2n1CC(=O)NCC(F)(F)F (stereo unspecified)	-5	1	3	34	23	-31	.
Cc1cc2cc(CN(Cc3ccco3)C(=S)NCCc3ccccc3)c(=O)[nH]c2cc1C	.	.	8	7	.	.	.
Brc1ccc(Cn2c(-c3ccc(Br)o3)nc3ccccc32)o1	.	-46	13	68*	-42	-9	+
Cc1ccc(/C=N/Nc2cccc3cccnc23)c(O)c1	-3	-9	4	15	-106	-14	.
CC(C)CCn1c(Oc2ccc(Cl)cc2)nc2c1c(=O)n(C)c(=O)n2C	1	-6	-1	73*	6	-12	+
Cc1ccc(C(C)C)c(OCc2ccc(-c3nnco3)cc2)c1	4	-5	16	66*	-59	-31	i
O=C(NC1CCCCC1)c1cc2n(n1)C(C(F)(F)F)CC(c1ccco1)N2 (stereo unspecified)	.	.	11	-109	.	.	.
Cc1nc2c(c(=O)[nH]1)CCN(C(=O)c1cc(C(C)(C)C)nn1C)C2	.	.	4	-28	.	.	.
O=C(Nc1ccccc1N1CCN(c2ccccc2)CC1)C12CC3CC(CC(C3)C1)C2	-2	-1	9	68*	-13	-8	i
O=Cc1ccc(OCC(=O)NC(=O)NC2CCCCC2)cc1	0	-4	21	-4	-45	-12	.
CCC1Oc2ccccc2N(Cc2ccccc2C)C1=O (stereo unspecified)	-3	36	6	74*	13	-13	+
OCC1OC(Oc2cccc3ccccc23)C(O)C(O)C1O (stereo unspecified)	-2	-5	.	.	-10	.	.
COc1ccc(NC(=O)CN2C(=O)[C@@H]3CCCN3C(=O)c3ccccc32)cc1OC	.	.	7	2	.	.	.
CCOc1cc(S(=O)(=O)NCc2ccccc2OC)c(OCC)cc1-n1cnnn1	.	.	9	10	.	.	.
COc1cc(OC)c2c(OC)c(-c3ccc4c(c3)OCO4)c(=O)oc2c1	.	.	12	62*	.	.	i
O=C(c1cc(Cl)ccc1Cl)N1CCCC1	.	.	8	25	.	.	.
COc1ccc(CCNc2c(C(C)=O)nnn2-c2ccc(OC)cc2)cc1	.	.	9	-54	.	.	.
CCOc1ccccc1-n1c(COc2ccc(Cl)cc2)nnc1SCC(N)=O	.	.	14	6	.	.	.
CC(C)c1nc(Cl)c(C#N)c2c1CSC(C)(C)C2	0	-5	5	73*	8	-23	+
Cn1ncc2c1CCc1sc(NC(=O)CN(C3CCCCC3)S(C)(=O)=O)nc1-2	.	.	8	-55	.	.	.
CC1(C(=O)Nc2ccc(Cl)c(Cl)c2)CCN1C(=O)CC(c1ccccc1)c1ccccc1 (stereo unspecified)	.	.	.	.	13	.	.
